In PubChem BioAssay AID463147 (The Scripps Research Institute Molecular Screening Center, 2010):
The source made the active and inactive calls.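 The calls were made as follows: active = fold change below 0.7, the computed hit cutoff; inactive = the rest.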

Target: Nuclear receptor ROR-gamma (Homo sapiens) (UniProt P51449)
Assay: RORG inhibitors in reporter cells, late-stage follow-up, selectivity assay for RORA inverse agonist project, cell-based, luminescence, single concentration, HEK293T GAL4-RORg (AID 463147)
Conditions: HEK293T GAL4-RORg LBD luciferase reporter, 18-24 h; at 10 µM; active compounds read low
Procedure, shortened: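 system = transfected HEK293T, GAL4-RORγ LBD and UAS-luciferase reporter | compound dosing = single nominal concentration of 10 µM per compound | timing = 20 h compound exposure, cells replated 24 h post-transfection | measured by = reporter luminescence | controls = DMSO wells as reference | repeats = six replicates per compound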

Nuclear receptor ROR-gamma (Homo sapiens), sequence (P51449 whole entry, looked up, the tested form may be a part): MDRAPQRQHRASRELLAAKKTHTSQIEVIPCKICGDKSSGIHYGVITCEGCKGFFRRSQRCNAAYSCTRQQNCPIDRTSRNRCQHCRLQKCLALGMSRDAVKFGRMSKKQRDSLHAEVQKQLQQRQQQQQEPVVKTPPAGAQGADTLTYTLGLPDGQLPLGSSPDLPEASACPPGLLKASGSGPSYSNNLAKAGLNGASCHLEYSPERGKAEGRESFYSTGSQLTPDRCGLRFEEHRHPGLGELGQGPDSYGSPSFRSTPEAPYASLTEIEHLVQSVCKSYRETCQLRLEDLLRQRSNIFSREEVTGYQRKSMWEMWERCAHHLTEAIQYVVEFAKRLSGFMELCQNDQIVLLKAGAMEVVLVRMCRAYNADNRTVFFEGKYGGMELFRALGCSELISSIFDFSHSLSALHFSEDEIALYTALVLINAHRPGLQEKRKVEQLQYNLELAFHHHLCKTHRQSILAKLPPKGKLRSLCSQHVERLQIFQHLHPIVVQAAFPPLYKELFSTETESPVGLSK

Row | Compound | fold change
1 | O=S(=O)(Nc1ccc(C(O)(C(F)(F)F)C(F)(F)F)cc1)c1cccs1 | 0.91 (inactive)
2 | O=C(Nc1ccc(C(O)(C(F)(F)F)C(F)(F)F)cc1)c1ccc(Cl)cc1 | 0.873 (inactive)
3 | O=C(Nc1ccc(C(O)(C(F)(F)F)C(F)(F)F)cc1)c1ccccc1C(F)(F)F | 0.897 (inactive)

Further lines, results first:

Row | fold change | Compound
4 | 1.06 (inactive) | O=C(Nc1ccc(C(O)(C(F)(F)F)C(F)(F)F)cc1)c1c(F)cccc1F
5 | 1.23 (inactive) | O=C(Nc1ccc(C(O)(C(F)(F)F)C(F)(F)F)cc1)c1ccc(F)cc1F
6 | 0.974 (inactive) | O=C(Nc1ccc(C(O)(C(F)(F)F)C(F)(F)F)cc1)c1ccc(F)cc1Cl
